Most compounds without a hit are left out; they make up all but 4.9% or so of the library.
STAT1 act: STAT1 signaling activators, primary screen, cell-based, HTS, luciferase reporter. NIH 3T3 STAT1-luciferase reporter, IFN-gamma, luminescence; 100% = IFN-gamma alone, no compound. activation (% of control), % at 5.5 µM. 200,000 tested, 2.6% active;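 active = activation above the screen-wide mean activation plus 3 SD, cut at about 130% in these data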;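 note: raw ratio to IFN-gamma control signal so 100% means no change and 0% no light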
NF-kB expr up: activators of NF-kB expression in neurons, primary screen, cell-based, HTS. human neuronal cells, NF-kB reporter expression; hits give high values. fold change at 12.5 µM. 190,000 tested, 1.6% active; in the data active = fold change above about 3.3
STAT3 inh: IL-6 driven STAT3 reporter inhibitors, primary screen, U3A cells, luciferase, luminescence, MLSCN library; inhibition, % at 5.5 µM; 190,000 tested, 0.89% active; IL-6 STAT3-luciferase reporter; host cell line lacks STAT1;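 active = inhibition above the mean inhibition across all screened compounds plus 3 SD, cut at about 44% in these data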;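 note: 0% = DMSO only wells and 100% = 100 µM nifuroxazide control wells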
STAT1 blocker: STAT1 signaling inhibitors, primary screen, cell-based, HTS, luciferase reporter; NIH 3T3 STAT1-luciferase reporter, IFN-gamma, luminescence; inhibition, % at 5.5 µM; 200,000 tested, 0.35% active;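 active = inhibition above a set limit, the mean inhibition across all tested compounds plus 3 SD, cut at about 34% in these data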;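 note: 0% = IFN-gamma with DMSO and 100% = IFN-gamma with 300 µM nifuroxazide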
APP 5'UTR act: activators of APP 5'UTR luciferase reporter, primary screen, SH-SY5Y cells. SH-SY5Y APP 5'UTR luciferase reporter, luminescence; zero percent = DMSO vehicle wells. activation, % at 2 µM. 190,000 tested, 1% active. AID 1276, 2008;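 active = activation above a set limit, based on mean plus 3 SD of controls, cut at about 140% in these data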
STAT3 activator: IL-6 driven STAT3 reporter potentiators, primary screen, U3A cells, luciferase, luminescence, MLSCN library. 190,000 tested, 0.91% active. IL-6 STAT3-luciferase reporter; 100% = signal with IL-6 EC80 alone. activation (% of control), % at 5.6 µM;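 active = activation above the screen-wide mean of compound activation plus 3 SD, cut at about 130% in these data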;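 note: 0% = background luminescence of wells with medium and substrate only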
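Detection: reporter luminescence signal / Assay system: STAT1-lacking human U3A cells, STAT3 luciferase reporter / Incubation: compound pre-incubation 1 h before IL-6, then 6 h stimulation at 37 °C / Control set: IL-6-only high control / Read-out: % activation relative to IL-6 control / Probe or stimulus: Interleukin-6, 33 ng/mL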
An asterisk follows results filed as active; · = no result shown.

SMILES	STAT1 act	NF-kB expr up	STAT3 inh	STAT1 blocker	APP 5'UTR act	STAT3 activator
CCC(CC)C(=O)Nc1ccc(C(=O)Nc2cc(C)on2)cc1	98	1.1	8	0	16	100
CCCCNC(=O)c1ccccc1Cl	101	0.98	3	-1	-11	104
O=C(COC(=O)c1ccccc1Cc1ccccc1)Nc1ccc(SC(F)F)cc1	132*	1.2	-14	-35	93	112
C(=C\c1nc(-c2cccnc2)no1)/c1ccccc1	145*	1.2	18	-50	123	86
Cc1nn(-c2ccccc2)c(N2CCCC2)c1/C=N/NC(=S)Nc1ccccc1F	129*	0.4	2	-32	94	95
CC(C)c1ccc(OCC(=O)N2CCCCCC2)c(Br)c1	137*	1.7	-5	-40	33	114
COc1ccccc1Nc1nc(N)nc(-c2cc3ccccc3o2)n1	117	1.2	8	-18	31	98
CCN(CC)S(=O)(=O)c1cccc(-c2nnc(SCC(=O)NC3CCCCCCC3)n2N)c1	99	1.1	-1	5	0	101
Nc1nccc(-c2ccc(-n3cnc4ccccc43)cc2)n1	99	0.75	-37	1	13	133*
CC(C)CCNC(=O)c1ccc(Cl)c(NC(=O)Cc2ccccc2)c1	100	1.2	2	0	13	101
CC(C)C(NC(=O)CSCc1ccc([N+](=O)[O-])cc1)C(C)C	91	0.96	6	10	1	97
CCN1C(=O)/C(=C/C=C2/CCCN2C)OC1=S	116	1.7	-3	-20	29	106
CC(C)n1c(/C=C/c2ccccc2)nc2ccccc21	113	1.4	9	-14	51	91
C(#Cc1ccccc1)Cn1nnc2ccccc21	134*	1.8	14	-37	42	93
Cc1ccc(Cn2ccnc2C(=O)Nc2ccccc2)cc1	142*	1.1	-4	-48	85	109
O=C(N/N=C/C=C/c1ccccc1)c1n[nH]c2c1CCC2	117	1.3	-5	-18	-61	103
Nc1nc(-c2ccc3c(c2)CCCC3)cs1	136*	5.3*	12	-38	95	95
CN(C)S(=O)(=O)c1ccc(C(=O)NCC(=O)N/N=C/c2ccccc2Cl)cc1	89	0.83	15	12	13	94
Cc1c(NC(=O)c2cccc(-c3cc4ccccc4oc3=O)c2)cccc1-c1nc2ncccc2o1	109	1.2	7	-10	2	94
Cc1ccc(C(=O)N2CCN(c3ncccn3)CC2)cc1S(=O)(=O)N1CCCCC1	96	1.1	14	5	-1	88
c1ccc(CCSc2nccn2-c2ccccc2)cc1	142*	4.6*	-5	-47	126	109
N=C1C(c2nc3ccccc3s2)=C(O)CN1c1ccccc1	149*	1.6	4	-55	17	103
Clc1ccc(Sc2cc(Cl)c(-c3ccccc3)nn2)cc1	98	0.88	-52	3	-10	142*
O/N=C1\CC/C(=N\O)c2nn(-c3ccccc3Cl)nc21	103	1.1	7	-3	5	97
CCCNC(=O)c1cc(-c2ccc(Br)cc2)on1	120	3.6*	5	-22	10	99
SMILES	STAT1 act	NF-kB expr up	STAT3 inh	STAT1 blocker	APP 5'UTR act	STAT3 activator
O=C(O)Cn1cc(/C=c2/sc3nc4ccccc4n3c2=O)c2ccccc21	131*	1.8	-10	-35	65	110
Cc1nc(SCC(=O)Nc2nc3ccccc3s2)c(C#N)c(C)c1C	48	0.13	88*	58*	-64	27
COc1ccc(N2CCN(CC(O)COc3ccccc3[N+](=O)[O-])CC2)cc1 (stereo not given)	96	1.2	6	5	-6	95
O=C(Oc1c(CN2CCOCC2)cc(Cl)c2cccnc12)c1ccc(F)cc1	98	7.6*	22	6	-37	85
N#C/C(=C\c1ccc(OCc2ccc(C(=O)O)cc2)cc1)C(=O)N1CCOCC1	38	7*	89*	69*	-56	24
Cc1nc(NC(=O)c2ccccc2)nc2cc3c(cc12)OCO3	129*	1.6	-9	-33	34	110
Cc1ccc(-c2nc3ccccc3[nH]2)s1	123	5.5*	27	-25	114	82
O=C(O)c1ccccc1C(=O)NNc1cccc(Cl)n1	116	1.3	4	-19	155*	100
O=C(Nc1nc2ccc([N+](=O)[O-])cc2s1)C1CCCO1 (stereo not given)	136*	2.2	11	-38	62	92
S=C(Nc1ccccc1)N1CCn2c(nc3ccccc32)C1	101	1.3	17	-4	-2	90
Cc1ccc(/C=N/c2sc3c(c2C#N)CCCCC3)o1	139*	0.95	14	-43	19	92
O=C(O)c1cccc(N/N=C/c2cc(Br)cc(Br)c2O)c1	131*	1.8	-39	-35	130	130
CSc1ccc(/C=C/C(=O)c2ccc(O)cc2)cc1	108	3.4*	-6	-9	73	105
Oc1ccc(Br)cc1-c1cc(-c2ccccc2F)[nH]n1	99	1.4	-34	1	17	134*
Cc1cc(C)cc(N=c2c([N+](=O)[O-])nn(-c3ccc4c(c3)OCCO4)n2O)c1	102	0.45	17	-4	-23	92
Cc1ccc2[nH]c(SCC(=O)N3CCOCC3)nc2c1C	122	2.3	-23	-30	23	119
COc1ccc(-c2cn3c(n2)CCC3)cc1	129*	2.3	-4	-32	36	108
N/C(=N\OC(=O)c1ccc(Cl)cc1Cl)c1cccnc1	129*	6.3*	19	-33	131	87
COc1cccc(-c2nnc(NC(=O)c3ccc4ncsc4c3)o2)c1	104	1.2	7	-4	-1	94
O=C(OCCCN=C1NS(=O)(=O)c2ccccc21)c1ccc([N+](=O)[O-])cc1	94	1.1	3	7	18	98
O=C(/C=C/c1ccco1)Nc1cccnc1	120	·	3	-22	10	103
O=C(CSc1nc2ccccc2o1)Nc1nc(-c2ccccc2)cs1	147*	0.5	-4	-52	74	109
CC1CCCCC12NC(=O)N(CC(=O)Nc1ccc(N3CCOCC3)cc1)C2=O (stereo not given)	105	1.1	2	-5	6	98
Cc1ccc2nc(C(Cl)(Cl)Cl)nc(N/N=C/c3ccncc3)c2c1	96	1.1	15	2	-1	95
O=C(Oc1cccc(-c2cnc3ccccc3n2)c1)c1ccco1	105	3.5*	16	-5	122	90

Compound activity (PubChem)
